# Read-outs that look alike come from different tables or passages of the source. Where a SMILES comes first, the peptide text is derived from it. [ ]: non-standard residue; d: D form. The star is where a group is joined. Sta = CC(C)C[C@H](N)[C@@H](O)CC(=O)O; Isovaleryl = CC(C)CC(=O)*; CH2Cl = ClC*
# Columns and labels:
# [1] = tested on: HLA-I presentation of M. tuberculosis epitopes by H37Rv-eGFP-infected DCs; assay: cells; assay type: cell-based, human; conditions: for inhibition at 10 µg/mL: Homo sapiens, T-cell
# [2] = tested on: CD8^+ T cells present in PBMCs; conditions: PBMCs of the donor from whom the clone was derived; cited from earlier work
# DCs = assay: Toxicity of inhibitor to DCs; assay type: cell-based; conditions: human DCs
# Method in brief: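 Human DCs were derived from leukapheresis PBMCs. Adherent PBMCs were cultured 5 d with GM-CSF (10 ng/ml) and IL-4 (10 ng/ml) in RPMI 1640 with 10% pooled human serum, 4 mM L-glutamine and gentamicin (50 μg/ml).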
# [3] = molecular target: Purified 20S immunoproteasomes (Homo sapiens, UniProt P28062+P28065+P40306); assay: In vitro proteasome digestion of CFP10_2–21; assay type: biochemical; conditions: epoxomicin 1 μM, 20 h, 37°C
# TAP = molecular target: T1, TAP (Homo sapiens, UniProt Q03518+Q03519); assay: ICP47-mediated TAP inhibition, intracellular IFN-γ staining of T cell clones; assay type: cell-based; conditions: adenovirus-ICP47-transduced DCs pulsed with 0.25–1 μg/ml cognate peptides
# T1 sequence (Q03518 1-748): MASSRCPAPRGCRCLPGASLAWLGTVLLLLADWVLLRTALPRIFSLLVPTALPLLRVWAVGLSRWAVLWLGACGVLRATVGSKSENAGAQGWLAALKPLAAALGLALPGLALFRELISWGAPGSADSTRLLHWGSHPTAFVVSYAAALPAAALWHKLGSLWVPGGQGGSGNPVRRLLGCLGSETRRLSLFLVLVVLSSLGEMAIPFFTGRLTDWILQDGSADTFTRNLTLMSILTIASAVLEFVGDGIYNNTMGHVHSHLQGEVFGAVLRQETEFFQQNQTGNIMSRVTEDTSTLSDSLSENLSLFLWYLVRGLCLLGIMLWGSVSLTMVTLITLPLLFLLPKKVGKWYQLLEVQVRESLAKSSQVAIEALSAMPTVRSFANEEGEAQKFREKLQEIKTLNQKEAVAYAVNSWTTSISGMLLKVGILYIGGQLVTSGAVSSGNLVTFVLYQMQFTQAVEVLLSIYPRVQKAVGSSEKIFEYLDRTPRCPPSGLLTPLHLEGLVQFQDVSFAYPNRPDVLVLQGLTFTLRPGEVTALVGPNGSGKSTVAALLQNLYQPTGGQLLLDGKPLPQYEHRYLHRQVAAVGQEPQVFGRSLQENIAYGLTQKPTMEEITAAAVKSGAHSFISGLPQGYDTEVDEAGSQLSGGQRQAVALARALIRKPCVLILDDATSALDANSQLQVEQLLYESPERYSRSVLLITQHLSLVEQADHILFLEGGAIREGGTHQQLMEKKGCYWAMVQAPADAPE
# T1 sequence (Q03519 1-686): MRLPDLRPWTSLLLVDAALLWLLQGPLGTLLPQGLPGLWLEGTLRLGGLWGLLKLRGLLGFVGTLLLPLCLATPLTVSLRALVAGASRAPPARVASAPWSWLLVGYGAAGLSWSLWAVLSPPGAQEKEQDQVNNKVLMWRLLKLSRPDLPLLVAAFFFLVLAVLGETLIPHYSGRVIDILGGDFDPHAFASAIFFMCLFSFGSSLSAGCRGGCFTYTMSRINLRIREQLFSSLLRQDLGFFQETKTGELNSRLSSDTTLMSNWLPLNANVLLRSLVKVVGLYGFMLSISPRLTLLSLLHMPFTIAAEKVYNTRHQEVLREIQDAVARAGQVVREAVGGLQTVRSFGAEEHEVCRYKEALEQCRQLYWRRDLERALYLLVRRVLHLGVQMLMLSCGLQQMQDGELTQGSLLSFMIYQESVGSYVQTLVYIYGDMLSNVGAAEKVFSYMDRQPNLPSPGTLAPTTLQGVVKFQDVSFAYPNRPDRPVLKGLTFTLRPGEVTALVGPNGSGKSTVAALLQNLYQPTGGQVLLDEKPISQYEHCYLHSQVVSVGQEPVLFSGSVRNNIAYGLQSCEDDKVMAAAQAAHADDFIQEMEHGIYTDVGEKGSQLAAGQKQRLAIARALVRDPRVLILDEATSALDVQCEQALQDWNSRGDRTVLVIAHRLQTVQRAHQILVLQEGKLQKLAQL
# [4] = cycloheximide 10 μg/ml, […], Fig. 5
# [5] = […], AAF-CMK at highest possible nontoxic dose, data not shown
compound,measurement,setting,value
"C[C@@H]1C[C@@H]([C@H](O)CC2CC(=O)NC(=O)C2)C(=O)[C@@H](C)C1 [Cycloheximide, cycloheximide]",inhibition at 10 µg/mL,[1]; read-out: Inhibition of presentation of epitope CFP10_2–12,> 70%
same,inhibition at 10 µg/mL,[1]; read-out: Inhibition of presentation of epitope EsxJ24–34,> 70%
same,Effect on presentation of the HLA-E–presented epitope,[1]; [4],enhanced presentation
same,Effect on presentation of the epitope CFP10_2–9,[1]; [4],only slightly inhibited
C[C@H](N)C(=O)N[C@@H](C)C(=O)N[C@@H](Cc1ccccc1)C(=O)CCl [AAF-CMK] (H-Ala-Ala-Phe-CH2Cl),Effect on presentation of the EsxJ24–34 or CFP10_75–83 epitope,[1]; [5],no effect
EMKTDAATL [CFP10_3–11],Ex Vivo Frequency of CD8+ T cells present in PBMCs specific for the indicated epitope,[2],1/646
"CC[C@H](C)[C@H](NC(=O)[C@H]([C@@H](C)CC)N(C)C(C)=O)C(=O)N[C@H](C(=O)N[C@@H](CC(C)C)C(=O)[C@@]1(C)CO1)[C@@H](C)O [Epoxomicin, epoxomicin]",Effect on presentation of CFP10_2–9 and Ag85B144–153 epitopes,"[1]; epoxomicin 1–10 μM, […], Fig. 2",ablated
same,Highest dose that was nontoxic to DCs,DCs,10 µM
same,Effect on amount of CFP10_2–11 generated from CFP10_2–21 by proteasomes,[3]; IFN-γ ELISPOT and LC-MS,drastically reduced
same,Effect on generation of CFP10_2–12 from CFP10_2–21 by proteasomes,[3]; detectible by T cell assay but not LC-MS,enhanced the generation
CC(=O)N[C@@H](CC(C)C)C(=O)N[C@@H](CC(C)C)C(=O)N[C@H](C=O)CCCNC(=N)N [leupeptin],Effect on presentation of the EsxJ24–34 or CFP10_75–83 epitope,[1]; [5],did not block
"CO/C1=C\C(C)=C\[C@@H](C)[C@@H](O)[C@@H](C)C/C(C)=C/C=C/[C@H](OC)[C@@H]([C@@H](C)[C@@H](O)[C@H](C)[C@@]2(O)C[C@@H](O)[C@H](C)[C@@H](C(C)C)O2)OC1=O [Bafilomycin, bafilomycin]",Effect on presentation of all of the epitopes examined,"[1]; […], BFA 0.1 μg/ml, bafilomycin 0.2 μM, Fig. 1",did not significantly inhibit
"ICP47: HSV-1–encoded protein, prevents peptide binding to cytosolic face of TAP; expressed from an adenovirus vector",Effect on presentation of cognate peptide to CD8+ T cell clones,TAP,no effect
AEMKTDAA [CFP10_2–9],Ex Vivo Frequency of CD8+ T cells present in PBMCs specific for the indicated epitope,[2],1/102
CCN(CC)CCCC(C)Nc1ccnc2cc(Cl)ccc12 (stereo not shown) [chloroquine],Effect on presentation of the EsxJ24–34 or CFP10_75–83 epitope,[1],neither of these epitopes was inhibited
CC(C)CC(=O)N[C@H](C(=O)N[C@H](C(=O)N[C@@H](CC(C)C)[C@@H](O)CC(=O)N[C@@H](C)C(=O)N[C@@H](CC(C)C)[C@@H](O)CC(=O)O)C(C)C)C(C)C [pepstatin A] (Isovaleryl-VV[Sta]A[Sta]-OH),Effect on presentation of the EsxJ24–34 or CFP10_75–83 epitope,[1]; [5],did not block

# From article PMC2988655 (Journal of immunology (Baltimore, Md. : 1950), 2010)
